Assay [1] addresses T1, Melanocortin receptor 4 (Homo sapiens, UniProt P32245). As to the kind of experiment: Activity at hMC4R transfected in HEK293 cells assessed as intracellular cAMP accumulation relative to MT2. It is filed as functional, cell-based. Further details: concentration or dose not given beside the values.
The target in assay [2] is T2, Melanocortin receptor 5 (Homo sapiens, UniProt P33032). As to the kind of experiment: Displacement of [125I]NDP-alphaMSH from human MC5 receptor expressed in HEK293 cells relative to MT2. Type of assay: cell-based. The procedure, abridged: (§1)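 Binding efficiency was measured in the whole-cell [¹²⁵I]NDP-α-MSH competition assay on receptor-transfected HEK293 cells (30 min, 37 °C). It is expressed as the peptide's maximal percentage specific binding relative to MTII agonist binding, with peptides tested at 10⁻¹⁰ to 10⁻⁵ M.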
T2 sequence (P33032 whole entry): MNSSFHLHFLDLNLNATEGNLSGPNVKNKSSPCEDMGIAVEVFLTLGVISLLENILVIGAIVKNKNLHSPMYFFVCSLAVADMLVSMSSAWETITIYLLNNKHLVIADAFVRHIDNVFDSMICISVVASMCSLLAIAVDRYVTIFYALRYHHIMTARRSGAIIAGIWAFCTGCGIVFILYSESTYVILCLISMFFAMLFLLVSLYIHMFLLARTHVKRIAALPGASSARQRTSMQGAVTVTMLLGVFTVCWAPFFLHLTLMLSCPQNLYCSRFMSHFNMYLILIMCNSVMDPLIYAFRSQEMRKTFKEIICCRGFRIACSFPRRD

The target of assay [3] is T3, Melanocortin receptor 3 (Homo sapiens, UniProt P41968). Nature of the assay: Displacement of [125I]NDP-alphaMSH from human MC3 receptor expressed in HEK293 cells. It is filed as cell-based. The procedure, abridged:
(§2)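 Whole-cell competition used transfected HEK293 cells seeded 48 h ahead at 100 000 cells/well. Binding buffer was MEM with 25 mM HEPES pH 7.4, 0.2% BSA, 1 mM 1,10-phenanthroline, leupeptin and bacitracin. Radioactivity was gamma-counted, and IC50 was obtained by nonlinear least-squares fit.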

Assay [4] concerns the target T2, Melanocortin receptor 5. As to the kind of experiment: Activity at hMC5R transfected in HEK293 cells assessed as intracellular cAMP accumulation. It is filed as functional, cell-based. The procedure, abridged: (§3)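 HEK293 cells stably carrying the human MC receptor were seeded 48 h ahead at 50 000 cells/well. They were preincubated 1 min at 37 °C in EBSS with IBMX, then exposed to peptide at 10⁻¹⁰ to 10⁻⁵ M for 3 min at 37 °C. Ice-cold Tris/EDTA stopped the reaction, and lysates were boiled 15 min. Total cAMP was measured by competitive binding kit, and EC50 was obtained by nonlinear least-squares fit.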
Background: Cyclic AMP is a second messenger, typically raised through Gs and lowered through Gi signalling.

Assay [5] addresses T2, Melanocortin receptor 5. As to the kind of experiment: Activity at hMC5R transfected in HEK293 cells assessed as intracellular cAMP accumulation relative to MT2. It is filed as functional, cell-based.
In assay [6] the target is T3, Melanocortin receptor 3. As to the kind of experiment: Activity at hMC3R transfected in HEK293 cells assessed as intracellular cAMP accumulation relative to MT2. It is filed as functional, cell-based. Further details: concentration or dose not given beside the values.
Assay [7] concerns the target T3, Melanocortin receptor 3. Nature of the assay: Displacement of [125I]NDP-alphaMSH from human MC3 receptor expressed in HEK293 cells relative to MT2. Type of assay: cell-based. Put shortly: as §1
On the technique in general: Loss of bound radioactivity is the signal in a displacement assay; it reports binding, not function.

For assay [8], the target named is T4, Melanocyte-stimulating hormone receptor (Homo sapiens, UniProt Q01726). Nature of the assay: Displacement of [125I]NDP-alphaMSH from human MC1 receptor expressed in HEK293 cells. It is filed as cell-based. Put shortly:
as §2

Assay [9] concerns the target T4, Melanocyte-stimulating hormone receptor. Nature of the assay: Activity at hMC1R transfected in HEK293 cells assessed as intracellular cAMP accumulation relative to MT2. It is filed as functional, cell-based. On the set-up: concentration or dose not given beside the values.
Target sequence in this assay (Q01726 whole entry, looked up): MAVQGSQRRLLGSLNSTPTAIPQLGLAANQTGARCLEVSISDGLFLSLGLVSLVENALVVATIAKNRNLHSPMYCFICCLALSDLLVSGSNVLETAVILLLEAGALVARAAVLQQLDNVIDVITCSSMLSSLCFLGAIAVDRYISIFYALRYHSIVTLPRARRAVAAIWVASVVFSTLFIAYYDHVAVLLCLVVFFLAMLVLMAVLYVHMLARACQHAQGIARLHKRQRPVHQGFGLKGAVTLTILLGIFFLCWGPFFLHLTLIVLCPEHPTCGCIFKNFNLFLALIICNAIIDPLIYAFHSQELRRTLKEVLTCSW
The target of assay [10] is T1, Melanocortin receptor 4. Nature of the assay: Activity at hMC4R transfected in HEK293 cells assessed as intracellular cAMP accumulation. It is filed as functional, cell-based. The procedure, abridged:
as §3

Assay [11] addresses T1, Melanocortin receptor 4. As to the kind of experiment: Displacement of [125I]NDP-alphaMSH from human MC4 receptor expressed in HEK293 cells. It is filed as cell-based. Put shortly: as §2
Assay [12] concerns the target T3, Melanocortin receptor 3. As to the kind of experiment: Activity at hMC3R transfected in HEK293 cells assessed as intracellular cAMP accumulation. Type of assay: functional, cell-based. Put shortly: as §3
The target of assay [13] is T1, Melanocortin receptor 4. Nature of the assay: Displacement of [125I]NDP-alphaMSH from human MC4 receptor expressed in HEK293 cells relative to MT2. It is filed as cell-based. Put shortly: as §1
Assay [14] concerns the target T4, Melanocyte-stimulating hormone receptor. Nature of the assay: Displacement of [125I]NDP-alphaMSH from human MC1 receptor expressed in HEK293 cells relative to MT2. Type of assay: cell-based. The procedure, abridged: as §1
Target sequence in this assay (Q01726 whole entry, looked up): as above
In assay [15] the target is T2, Melanocortin receptor 5. As to the kind of experiment: Displacement of [125I]NDP-alphaMSH from human MC5 receptor expressed in HEK293 cells. Type of assay: cell-based. The procedure, abridged: as §2

Active and inactive are the calls of the source. The calls are words filed in the database; no cut-off is given here.

T3 sequence (P41968 whole entry): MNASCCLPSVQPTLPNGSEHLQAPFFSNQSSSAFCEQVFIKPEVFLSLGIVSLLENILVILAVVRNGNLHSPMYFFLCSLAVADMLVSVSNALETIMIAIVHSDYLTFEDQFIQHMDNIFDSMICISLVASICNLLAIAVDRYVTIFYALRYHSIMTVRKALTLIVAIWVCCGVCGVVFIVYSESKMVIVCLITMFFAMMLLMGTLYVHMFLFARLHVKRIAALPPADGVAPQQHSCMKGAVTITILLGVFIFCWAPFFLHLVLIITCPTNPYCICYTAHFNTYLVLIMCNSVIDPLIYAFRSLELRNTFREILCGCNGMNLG
T1 sequence (P32245 whole entry): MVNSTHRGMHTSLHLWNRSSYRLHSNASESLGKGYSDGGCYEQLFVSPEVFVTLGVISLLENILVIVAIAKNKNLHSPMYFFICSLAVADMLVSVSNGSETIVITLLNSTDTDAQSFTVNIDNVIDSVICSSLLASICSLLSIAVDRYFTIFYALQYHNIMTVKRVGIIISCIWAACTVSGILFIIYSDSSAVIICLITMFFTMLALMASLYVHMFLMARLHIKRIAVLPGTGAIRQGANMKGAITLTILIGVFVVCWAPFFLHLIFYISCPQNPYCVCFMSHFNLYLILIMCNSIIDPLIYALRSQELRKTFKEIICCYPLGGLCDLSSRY

One may read the IC50 as the point on the concentration scale where inhibition reaches its midpoint. Consider `CC(=O)N[C@H]1CCC(=O)NCCC[C@@H](C(=O)N[C@@H](Cc2c[nH]c3ccccc23)C(N)=O)N(CCCCN=C(N)N)C(=O)[C@@H](Cc2ccc3ccccc3c2)NC(=O)[C@H](Cc2c[nH]cn2)NC1=O`, for which the Activity is 0% at Melanocortin receptor 4 [1]; 0% at Melanocortin receptor 5 [2]; 0% at Melanocortin receptor 5 [5]; 0% on Melanocortin receptor 3 [6]; 50% on Melanocortin receptor 3 [7]; 0% in assay [9]. Further, the Activity is 0% at Melanocortin receptor 4 [13] and under 10% in assay [14]. For the same molecule, the IC50 is over 1000 nM on Melanocortin receptor 3 [3] and over 10000 nM in [8]. Besides, the result on Melanocortin receptor 5 [4], at Melanocortin receptor 4 [10], at Melanocortin receptor 4 [11], at Melanocortin receptor 3 [12] and at Melanocortin receptor 5 [15] was inactive.
As for `CC(=O)N[C@H]1CCC(=O)NCC[C@@H](C(=O)N[C@@H](Cc2c[nH]c3ccccc23)C(N)=O)N(CCCCN=C(N)N)C(=O)[C@@H](Cc2ccccc2)NC(=O)[C@H](Cc2cnc[nH]2)NC1=O`, the IC50 (on Melanocortin receptor 3 [3]; in [8]) was over 1000 nM each time.
Usually EC50 stands for the concentration needed to bring the measured effect to its halfway point. Consider `CC(=O)N[C@H]1CSSC[C@@H](C(=O)N(CCCCN=C(N)N)[C@@H](Cc2c[nH]c3ccccc23)C(N)=O)NC(=O)[C@@H](Cc2ccccc2)NC(=O)[C@H](Cc2cnc[nH]2)NC1=O`, for which the IC50 is over 1000 nM at Melanocortin receptor 3 [3], over 1000 nM in assay [8] and 4.1 nM on Melanocortin receptor 4 [11]. Further, at Melanocortin receptor 4 [10], the concentration for a half-maximal effect (EC50) is over 1000 nM.
Consider `CC(=O)N[C@H]1CSSC[C@H](C(=O)N[C@@H](Cc2c[nH]c3ccccc23)C(N)=O)N(CCCCN=C(N)N)C(=O)[C@@H](Cc2ccccc2)NC(=O)[C@H](Cc2c[nH]cn2)NC1=O`, for which the Activity (on Melanocortin receptor 4 [1]; on Melanocortin receptor 5 [2]; on Melanocortin receptor 5 [5]; at Melanocortin receptor 3 [6]; on Melanocortin receptor 3 [7]; in [9]) was 0% in each case. In addition, the Activity on Melanocortin receptor 4 [13] is 0%; in assay [14], under 10%. Also, the outcome on Melanocortin receptor 3 [3], on Melanocortin receptor 5 [4], at Melanocortin receptor 4 [10], on Melanocortin receptor 4 [11], on Melanocortin receptor 3 [12] and at Melanocortin receptor 5 [15] was inactive. The IC50 in assay [8] amounted to 1000 nM.
Consider `CC(=O)N[C@H]1CSSC[C@@H](C(=O)N[C@@H](Cc2c[nH]c3ccccc23)C(N)=O)N(CCCCN=C(N)N)C(=O)[C@@H](Cc2ccccc2)NC(=O)[C@H](Cc2c[nH]cn2)NC1=O`, for which the Activity (on Melanocortin receptor 4 [1]; at Melanocortin receptor 5 [2]; on Melanocortin receptor 5 [5]; on Melanocortin receptor 3 [6]; at Melanocortin receptor 3 [7]; in assay [9]) was 0% in each case. Besides, the Activity turned out to be 50% at Melanocortin receptor 4 [13] and 0% in assay [14]. The outcome (at Melanocortin receptor 3 [3]; at Melanocortin receptor 5 [4]; in assay [8]; at Melanocortin receptor 4 [10]; on Melanocortin receptor 3 [12]; on Melanocortin receptor 5 [15]) was inactive.
For `CC(=O)N[C@H]1CSSC[C@@H](C(=O)N(CCCCN=C(N)N)[C@H](Cc2c[nH]c3ccccc23)C(N)=O)NC(=O)[C@@H](Cc2ccccc2)NC(=O)[C@H](Cc2c[nH]cn2)NC1=O`, the Activity at Melanocortin receptor 4 [1] is 19%; at Melanocortin receptor 5 [2], 0%; on Melanocortin receptor 5 [5], 0%; on Melanocortin receptor 3 [6] it was 0%; at Melanocortin receptor 3 [7] it was under 10%; in assay [9], 0%. The figures for the Activity (on Melanocortin receptor 4 [13]; in assay [14]) were 50% and 0%, respectively. Further, the result (on Melanocortin receptor 5 [4]; in [8]; at Melanocortin receptor 3 [12]; at Melanocortin receptor 5 [15]) was inactive.
Take `CC(=O)N[C@H]1CSSC[C@@H](C(=O)N(CCCCN=C(N)N)[C@H](Cc2c[nH]c3ccccc23)C(N)=O)NC(=O)[C@@H](Cc2ccccc2)NC(=O)[C@H](Cc2cnc[nH]2)NC1=O`: the IC50 is over 1000 nM at Melanocortin receptor 3 [3] and 0.7 nM at Melanocortin receptor 4 [11]. Also, the EC50 on Melanocortin receptor 4 [10] was over 1000 nM.
In the case of `CC(=O)N[C@H]1CSSC[C@@H](C(=O)N[C@@H](Cc2c[nH]c3ccccc23)C(N)=O)N(CCCCN=C(N)N)C(=O)[C@@H](Cc2ccccc2)NC(=O)[C@H](Cc2cnc[nH]2)NC1=O`, the IC50 on Melanocortin receptor 4 [11] was found to be 1.8 nM.
In the case of `CC(=O)N[C@H]1CSSC[C@@H](C(=O)N(CCCCN=C(N)N)C(Cc2c[nH]c3ccccc23)C(N)=O)NC(=O)[C@@H](Cc2ccc3ccccc3c2)NC(=O)[C@H](Cc2c[nH]cn2)NC1=O` (stereo in doubt), the Activity was 0% on Melanocortin receptor 4 [1]; under 10% at Melanocortin receptor 5 [2]; 0% on Melanocortin receptor 5 [5]; 0% at Melanocortin receptor 3 [6]; 0% on Melanocortin receptor 3 [7]; 0% in assay [9]. Further, the Activity at Melanocortin receptor 4 [13] is 0%; in [14], under 10%. The result at Melanocortin receptor 3 [3], at Melanocortin receptor 5 [4], on Melanocortin receptor 4 [10], at Melanocortin receptor 4 [11] and on Melanocortin receptor 3 [12] was inactive. The 50% inhibitory concentration (IC50) was over 1000 nM in assay [8] and 209 nM at Melanocortin receptor 5 [15].
As for `CC(=O)N[C@H]1CCC(=O)NCCC(C(=O)N[C@@H](Cc2c[nH]c3ccccc23)C(N)=O)N(CCCCN=C(N)N)C(=O)[C@@H](Cc2ccccc2)NC(=O)[C@H](Cc2c[nH]cn2)NC1=O` (stereo not given in full), the Activity on Melanocortin receptor 4 [1] was 0%; on Melanocortin receptor 5 [2] it was 0%; on Melanocortin receptor 5 [5], 0%; on Melanocortin receptor 3 [6] it was 0%; at Melanocortin receptor 3 [7] it was 50%; in [9] it was 0%. In addition, the Activity was 0% at Melanocortin receptor 4 [13] and under 10% in assay [14]. Also, the result at Melanocortin receptor 5 [4], on Melanocortin receptor 4 [10], on Melanocortin receptor 4 [11], on Melanocortin receptor 3 [12] and on Melanocortin receptor 5 [15] was inactive.
Take `CC(=O)N[C@H]1CCC(=O)NCCC[C@@H](C(=O)N[C@@H](Cc2c[nH]c3ccccc23)C(N)=O)N(CCCCN=C(N)N)C(=O)[C@@H](Cc2ccccc2)NC(=O)[C@H](Cc2c[nH]cn2)NC1=O`: the Activity on Melanocortin receptor 4 [1] was under 10%; on Melanocortin receptor 5 [2], 0%; on Melanocortin receptor 5 [5] it was 0%; on Melanocortin receptor 3 [6], 0%; on Melanocortin receptor 3 [7], 50%; in [9], 0%. The Activity at Melanocortin receptor 4 [13] is 50%; in [14], under 10%. The IC50 at Melanocortin receptor 3 [3] was over 1000 nM; in assay [8], 750 nM; at Melanocortin receptor 4 [11], 101 nM. Besides, the result at Melanocortin receptor 5 [4], at Melanocortin receptor 3 [12] and on Melanocortin receptor 5 [15] was inactive. For the same molecule, the concentration for a half-maximal effect (EC50) at Melanocortin receptor 4 [10] is over 1000 nM.
Consider `CC(=O)N[C@H]1CSSC[C@@H](C(=O)N(CCCCN=C(N)N)[C@@H](Cc2c[nH]c3ccccc23)C(N)=O)NC(=O)[C@@H](Cc2ccccc2)NC(=O)[C@H](Cc2c[nH]cn2)NC1=O`, for which the Activity at Melanocortin receptor 4 [1] was 18%; on Melanocortin receptor 5 [2], 0%; at Melanocortin receptor 5 [5], 0%; on Melanocortin receptor 3 [6], 0%; at Melanocortin receptor 3 [7], 50%; in [9], 0%. The Activity is 50% at Melanocortin receptor 4 [13] and under 10% in assay [14]. In addition, the outcome on Melanocortin receptor 5 [4], on Melanocortin receptor 3 [12] and on Melanocortin receptor 5 [15] was inactive.

The record behind these values is ChEMBL document CHEMBL1137337, “Design, synthesis, and biological evaluation of new cyclic melanotropin peptide analogues selective for the human melanocortin-4 receptor” (J Med Chem, 2006).
